Assay [1] deals with GST-Cn (catalytic domain of human Cn) (Homo sapiens, UniProt Q08209). Type of assay: binding. The settings on record: Cn 5 μM, TMR-labeled peptide 100 nM. The method, boiled down:
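Human Cn catalytic domain as a GST fusion, expressed in E. coli BL21 and glutathione-Sepharose purified. Single-bead-released TAMRA-labeled cyclic peptide (100 nM) was incubated with 5 μM GST-Cn for 2 h at room temperature in 20 mM HEPES pH 7.4, 150 mM NaCl, 2 mM magnesium acetate, 0.1% BSA. Anisotropy was read at ex 545/em 585 nm and expressed as % increase over the peptide without Cn.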

The target in the next assay is Cn. Particulars: cited from earlier work.
Assay [2] has as its target Calcineurin (Homo sapiens) (UniProt Q08209). Particulars: cited from earlier work.

pKd: −log10 of the molar value.

With `CN(C)c1ccc2c(-c3ccccc3C(=O)[O-])c3ccc(N(C)C)cc3[o+]c2c1` [free TMR, tetramethylrhodamine], the “percentage of FA increase (relative to the control without Cn)” value in assay [1] is “less than 20%”.

By pKd is commonly meant the Kd on a negative log10 scale, so that one unit is a factor of ten. On to MAPGHPVIVITGPHEE, for which the pKd at Cn (VIVIT peptide binding to Cn) is 6.30. In the assay on Cn, the “fold higher affinity for Cn than the native sequence” value is 50 fold.

Consider VIVIT peptide, for which, in assay [2], the pKd was 6.30.

The record behind these values is article PMC3171643 (ACS combinatorial science, 2011).
